These results are taken from ChEMBL document CHEMBL1133553, “Synthesis and transporter binding properties of bridged piperazine analogues of 1-[2-[bis(4-fluorophenyl)methoxy]ethyl]-4-(3-phenylpropyl)piperazine (GBR 12909)” (J Med Chem, 2000).

Experiment [1] has as its target T1, Sodium-dependent serotonin transporter (Rattus norvegicus, UniProt P31652). The experiment is described as follows: Inhibition of [3H]5-HT reuptake in whole rat brain (minus cerebellum) homogenate. It is filed as functional, tissue-based.
The target of experiment [2] is T2, Sodium-dependent dopamine transporter (Rattus norvegicus, UniProt P23977). The experiment is described as follows: Inhibition of [3H]DA reuptake in rat caudate homogenate. Type of experiment: functional, tissue-based.
For experiment [3], the target named is T3, Monoamine transporters; serotonin & dopamine (Rattus norvegicus) (UniProt P31652+P23977). The experiment is described as follows: Ratio of binding affinity of 5-HT to that of DA. Type of experiment: protein assay.
For experiment [4], the target named is T2, Sodium-dependent dopamine transporter. The experiment is described as follows: Binding affinity for rat Dopamine transporter. A digest of the protocol: (§1)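 Drugs and blockers prepared in 55.2 mM sodium phosphate buffer, pH 7.4, with 1 mg/mL BSA. Radioligand prepared in the same buffer with chymostatin, leupeptin, EDTA and EGTA. Triplicate incubations ran 18-24 h at 4 °C (equilibrium) in 1 mL, then were filtered over GF/B filters presoaked in 2% polyethylenimine.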

In experiment [5] the target is T1, Sodium-dependent serotonin transporter. The experiment is described as follows: Binding affinity for rat 5-hydroxytryptamine transporter. The method in brief: as §1
In experiment [6] the target is T3, Monoamine transporters; serotonin & dopamine (Rattus norvegicus). The experiment is described as follows: Ratio of reuptake of 5-HT to that of DA. It is filed as functional.

Each structure is given as a SMILES string.

T3 sequence (P23977 whole entry, looked up): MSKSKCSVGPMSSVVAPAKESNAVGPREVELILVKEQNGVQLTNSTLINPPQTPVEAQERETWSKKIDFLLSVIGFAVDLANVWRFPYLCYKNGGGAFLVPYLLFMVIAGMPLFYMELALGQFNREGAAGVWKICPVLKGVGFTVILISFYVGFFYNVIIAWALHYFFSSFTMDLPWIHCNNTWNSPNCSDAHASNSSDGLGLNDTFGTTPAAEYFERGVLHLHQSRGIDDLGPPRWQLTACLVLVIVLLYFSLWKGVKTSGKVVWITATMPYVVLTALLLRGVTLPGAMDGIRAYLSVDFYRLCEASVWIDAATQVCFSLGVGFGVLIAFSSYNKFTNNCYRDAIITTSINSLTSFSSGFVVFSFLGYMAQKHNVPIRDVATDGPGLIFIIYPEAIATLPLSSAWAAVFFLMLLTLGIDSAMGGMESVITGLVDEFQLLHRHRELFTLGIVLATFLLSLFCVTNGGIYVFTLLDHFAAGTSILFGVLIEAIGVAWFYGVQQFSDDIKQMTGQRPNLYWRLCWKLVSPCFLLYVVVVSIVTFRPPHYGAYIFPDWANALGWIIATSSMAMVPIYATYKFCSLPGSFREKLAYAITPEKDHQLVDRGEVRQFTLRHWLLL
T3 sequence (P31652 whole entry, looked up): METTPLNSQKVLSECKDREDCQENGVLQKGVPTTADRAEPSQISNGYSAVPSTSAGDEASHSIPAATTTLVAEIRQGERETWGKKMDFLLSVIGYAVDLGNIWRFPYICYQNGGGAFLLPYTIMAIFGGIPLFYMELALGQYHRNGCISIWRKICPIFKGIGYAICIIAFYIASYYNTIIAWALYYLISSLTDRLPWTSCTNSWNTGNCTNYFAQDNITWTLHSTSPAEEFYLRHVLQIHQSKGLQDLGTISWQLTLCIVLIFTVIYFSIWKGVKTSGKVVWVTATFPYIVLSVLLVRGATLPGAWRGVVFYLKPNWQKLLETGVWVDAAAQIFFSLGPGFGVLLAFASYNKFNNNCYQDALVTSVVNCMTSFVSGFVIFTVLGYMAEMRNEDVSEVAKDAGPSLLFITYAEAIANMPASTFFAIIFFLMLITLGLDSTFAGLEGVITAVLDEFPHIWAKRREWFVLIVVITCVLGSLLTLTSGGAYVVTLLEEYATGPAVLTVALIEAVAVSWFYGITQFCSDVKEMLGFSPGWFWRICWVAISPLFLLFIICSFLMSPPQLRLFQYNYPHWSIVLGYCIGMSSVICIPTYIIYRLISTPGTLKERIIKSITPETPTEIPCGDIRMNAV
T2 sequence (P23977 whole entry): as the sequence (P23977 whole entry, looked up) above
T1 sequence (P31652 whole entry): as the sequence (P31652 whole entry, looked up) above

As usually defined, the IC50 is the concentration that inhibits the measured activity by half. A low value points to greater potency in that assay. Take `c1ccc(CCCN2C3CCC2CN(CCOC(c2ccccc2)c2ccccc2)CC3)cc1` (stereo not given): the IC50 was 2.3 µM in experiment [1], 0.087 µM in experiment [2], 0.032 µM in experiment [4] and 1.32 µM in experiment [5]. In addition, the Ratio in experiment [3] is 41; in experiment [6], 26.

In the case of `c1ccc(CCCN2CC3CC2CN3CCOC(c2ccccc2)c2ccccc2)cc1` (stereo not given), the IC50 in experiment [1] turned out to be 0.912 µM; in experiment [2], 0.198 µM; in experiment [4], 0.223 µM; in experiment [5], 0.72 µM. Further, the Ratio in experiment [3] was 3; in experiment [6], 5.

Regarding `c1ccc(C(OCCN2CCC3CCC(C2)N3)c2ccccc2)cc1` (stereo not given), the IC50 in experiment [1] stood at 3.96 µM; in experiment [2], 0.26 µM; in experiment [4] it was 0.431 µM; in experiment [5] it was 6.06 µM. Further, the Ratio was 14 in experiment [3] and 15 in experiment [6].

For the compound `CN1C2CCC1CN(CCOC(c1ccc(F)cc1)c1ccc(F)cc1)C2`, the IC50 in experiment [1] was determined as 0.898 µM; in experiment [2], 0.0096 µM; in experiment [4], 0.008 µM; in experiment [5] it was 0.705 µM. The Ratio in experiment [3] was 88; in experiment [6], 93.

In the case of `Fc1ccc(C(OCCN2CC3CCC(C2)N3CCCc2ccccc2)c2ccc(F)cc2)cc1`, the IC50 in experiment [1] was 0.506 µM; in experiment [2], 0.219 µM; in experiment [4], 0.0082 µM; in experiment [5], 0.077 µM.

Consider `CN1CC2CC1CN2CCOC(c1ccc(F)cc1)c1ccc(F)cc1` (stereo not given), for which the IC50 in experiment [1] worked out at 2.15 µM; in experiment [2] it was 0.125 µM; in experiment [4], 0.121 µM; in experiment [5], 1.7 µM. For the same compound, the Ratio in experiment [3] came out at 14; in experiment [6] it was 17.

Turning to `Fc1ccc(C(OCCN2CC3CCC(C2)N3C/C=C/c2cccnc2)c2ccc(F)cc2)cc1`, the half-inhibitory concentration (IC50) in experiment [1] is 0.968 µM; in experiment [2], 0.024 µM; in experiment [4], 0.012 µM; in experiment [5], 0.395 µM. For the same compound, the values for the Ratio in experiment [3] and in experiment [6] were 33 and 40, respectively.

Consider `Fc1ccc(C(OCCN2CC3CC2CN3CCCc2ccccc2)c2ccc(F)cc2)cc1` (stereo not given), for which the IC50 in experiment [1] was determined as 0.173 µM; in experiment [2], 0.113 µM; in experiment [4], 0.127 µM; in experiment [5], 0.203 µM. The Ratio stood at 1.6 in experiment [3] and 1.5 in experiment [6].

As for `c1ccc(CCCN2C3CCC2CN(CCOC(c2ccccc2)c2ccccc2)C3)cc1`, the IC50 amounted to 1.39 µM in experiment [1], 0.024 µM in experiment [2], 0.018 µM in experiment [4] and 0.74 µM in experiment [5]. In addition, the Ratio worked out at 42 in experiment [3] and 58 in experiment [6].

Regarding `CN1C2CCC1CN(CCOC(c1ccccc1)c1ccccc1)C2`, the IC50 in experiment [1] stood at 13.7 µM; in experiment [2], 1.14 µM; in experiment [4], 0.111 µM; in experiment [5], 6.4 µM. Also, the Ratio in experiment [3] came out at 58; in experiment [6], 12.

Consider `CN1C2CCC1CN(CCOC(c1ccccc1)c1ccccc1)CC2` (stereo not given), for which the IC50 was found to be 6.15 µM in experiment [1], 0.928 µM in experiment [2], 0.307 µM in experiment [4] and 17 µM in experiment [5]. The Ratio was 56 in experiment [3] and 6.6 in experiment [6].

As to `Fc1ccc(C(OCCN2CC3CCC(C2)N3C/C=C/c2ccco2)c2ccc(F)cc2)cc1`, the IC50 in experiment [1] is 0.299 µM; in experiment [2], 0.024 µM; in experiment [4] it was 0.0055 µM; in experiment [5], 0.146 µM. Further, the Ratio in experiment [3] worked out at 27; in experiment [6] it was 13.

In the case of `CN1C2CCC1CN(CCOC(c1ccc(F)cc1)c1ccc(F)cc1)CC2` (stereo not given), the IC50 in experiment [1] came to 1.67 µM; in experiment [2], 0.036 µM; in experiment [4] it was 0.089 µM; in experiment [5], 1.9 µM. Further, the Ratio stood at 21 in experiment [3] and 47 in experiment [6].

Consider `CN1CC2CC1CN2CCOC(c1ccccc1)c1ccccc1` (stereo not given), for which the IC50 in experiment [1] came out at 28 µM; in experiment [2], 0.83 µM; in experiment [4], 1.17 µM; in experiment [5], 33 µM. Besides, the figures for the Ratio in experiment [3] and in experiment [6] were 29 and 33, respectively.

Take `Fc1ccc(C(OCCN2CCC3CCC(C2)N3CCCc2ccccc2)c2ccc(F)cc2)cc1` (stereo not given): the IC50 in experiment [1] was determined as 2.08 µM; in experiment [2], 0.047 µM; in experiment [4], 0.13 µM; in experiment [5], 0.843 µM. Also, the Ratio was found to be 6.5 in experiment [3] and 44 in experiment [6].

Take `Fc1ccc(C(OCCN2CC3CCC(C2)N3Cc2cc3ccccc3[nH]2)c2ccc(F)cc2)cc1`: the half-maximal inhibitory concentration (IC50) in experiment [1] worked out at 0.645 µM; in experiment [2], 0.04 µM; in experiment [4], 0.0014 µM; in experiment [5], 0.104 µM. The figures for the Ratio in experiment [3] and in experiment [6] were 74 and 16, respectively.

In the case of `Fc1ccc(C(OCCN2CC3CCC(C2)N3C/C=C/c2cccs2)c2ccc(F)cc2)cc1`, the IC50 in experiment [1] was 0.268 µM; in experiment [2] it was 0.028 µM; in experiment [4] it was 0.004 µM; in experiment [5] it was 0.046 µM. The Ratio worked out at 12 in experiment [3] and 10 in experiment [6].
